Measurements taken from ChEMBL document CHEMBL3085701, “Optimization of novel indole-2-carboxamide inhibitors of neurotropic alphavirus replication” (J Med Chem, 2013).

How the values were obtained:
[1] = test system: Western equine encephalitis virus; assay: Antiviral activity against Western equine encephalomyelitis virus infected in human BE(2)-C cells assessed as inhibition of viral RNA replication after 18 to 20 hrs by luciferase reporter gene assay; assay type: functional, cell-based
[2] = Kinetic solubility of the compound; assay type: physicochemical
[3] = Cytotoxicity against human BE(2)-C cells after 18 to 20 hrs by MTT assay; assay type: cell-based
[4] = biological target: MDR1 (ABCB1, P-glycoprotein) (Homo sapiens, UniProt P08183); assay: Inhibition of human MDR1 expressed in MDCK2 cells assessed as increase of rhodamine 123 uptake at 30 uM up to 240 mins relative to control; assay type: ADME, cell-based, MDCK-II; conditions: MDCK2 cells expressing human MDR1, probe rhodamine 123
In short: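 Confluent MDR1-MDCKII cells (human Pgp-transfected) given fresh DMEM with 10 μM rhodamine 123, plus vehicle, tariquidar (5 μM) or compound (30 μM). Uptake at 37°C from 1 to 240 min, stopped by ice-cold PBS washes. Fluorescence read at ex 525/em 560-640 nm. Result expressed as % of same-day tariquidar effect, (Cav−Cveh)*100/(Ctar−Cveh). Triplicates on ≥3 occasions.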

Fort Morgan virus = assay: Antiviral activity against Fort Morgan virus infected in human BE(2)-C cells assessed as reduction of viral titer at 25 uM after 24 hrs by plaque reduction assay (reference value: 47.1 +/- 10.5 x 10^6 pfu/ml); assay type: functional
[5] = Cytotoxicity against human BE(2)-C cells assessed as cell viability at 25 uM after 24 hrs by MTT assay relative to control; assay type: cell-based; conditions: read-out: Activity
[6] = Half life in Balb-C mouse liver microsomes; assay type: ADME, Microsome
In short: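 Compound incubated with Balb-C mouse liver microsomes, and half-life determined for oxidative metabolism. Values are means of ≥2 independent incubations.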

[7] = test system: Western equine encephalitis virus; assay: Antiviral activity against Western equine encephalomyelitis virus infected in human BE(2)-C cells assessed as reduction of viral titer at 25 uM after 24 hrs by plaque reduction assay (reference value: 25.7 +/- 5.2 x 10^6 pfu/ml); assay type: functional

Chain of MDR1 (ABCB1, P-glycoprotein) (P08183 whole entry): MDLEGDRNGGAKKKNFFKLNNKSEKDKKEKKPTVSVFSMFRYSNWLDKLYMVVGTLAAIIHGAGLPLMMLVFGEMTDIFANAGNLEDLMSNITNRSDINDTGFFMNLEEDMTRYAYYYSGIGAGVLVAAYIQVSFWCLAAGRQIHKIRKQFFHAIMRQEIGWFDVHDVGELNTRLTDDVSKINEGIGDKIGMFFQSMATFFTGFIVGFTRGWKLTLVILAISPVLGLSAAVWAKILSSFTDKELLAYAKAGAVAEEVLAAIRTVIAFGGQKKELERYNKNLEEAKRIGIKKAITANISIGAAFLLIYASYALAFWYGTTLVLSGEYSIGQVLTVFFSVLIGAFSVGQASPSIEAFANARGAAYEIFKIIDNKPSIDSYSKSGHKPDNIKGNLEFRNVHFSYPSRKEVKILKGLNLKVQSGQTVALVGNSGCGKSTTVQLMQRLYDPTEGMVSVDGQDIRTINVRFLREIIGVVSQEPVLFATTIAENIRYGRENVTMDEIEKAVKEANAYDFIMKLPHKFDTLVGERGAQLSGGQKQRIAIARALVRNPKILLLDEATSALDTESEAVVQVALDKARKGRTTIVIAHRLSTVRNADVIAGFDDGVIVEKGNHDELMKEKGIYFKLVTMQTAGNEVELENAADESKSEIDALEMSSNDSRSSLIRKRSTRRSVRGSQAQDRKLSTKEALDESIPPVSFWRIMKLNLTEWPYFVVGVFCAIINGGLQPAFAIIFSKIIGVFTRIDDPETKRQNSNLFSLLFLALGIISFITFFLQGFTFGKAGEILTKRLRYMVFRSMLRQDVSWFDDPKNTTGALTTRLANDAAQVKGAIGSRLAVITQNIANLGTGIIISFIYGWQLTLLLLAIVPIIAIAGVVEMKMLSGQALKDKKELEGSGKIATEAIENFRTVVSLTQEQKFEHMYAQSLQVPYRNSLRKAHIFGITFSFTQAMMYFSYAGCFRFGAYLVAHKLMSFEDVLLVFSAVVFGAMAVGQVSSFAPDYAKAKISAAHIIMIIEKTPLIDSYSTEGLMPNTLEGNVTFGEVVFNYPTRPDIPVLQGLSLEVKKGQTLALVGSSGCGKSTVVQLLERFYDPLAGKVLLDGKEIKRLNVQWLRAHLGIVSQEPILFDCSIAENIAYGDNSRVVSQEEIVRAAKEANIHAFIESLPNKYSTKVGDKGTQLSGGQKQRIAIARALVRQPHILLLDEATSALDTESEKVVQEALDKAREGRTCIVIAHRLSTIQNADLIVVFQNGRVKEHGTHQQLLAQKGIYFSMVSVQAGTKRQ

SMILES | IC50 [1] [µM] | CC50 ([3]; BE(2)-C cells) [µM] | inhibition at 4 h, 30 µM [4] [%] | CC50 ([3]; be(2)-c) [µM] | also measured
O=C(NCc1ccco1)C1CCN(C(=O)c2cc3sccc3n2Cc2ccc(F)cc2)CC1 | 23.7 |  |  |  | 
O=C(NCc1ccncc1)C1CCN(C(=O)c2cc3ccccc3n2Cc2ccc(Cl)cc2)CC1 | 6.8 | > 100 | 25.9 |  | Kinetic_solubility [2]: 31 µM
O=C(NCc1cccnc1)C1CCN(C(=O)c2cc3ccccc3n2Cc2ccc(Cl)cc2)CC1 | 11.4 |  |  |  | 
O=C(NCCc1ccncc1)C1CCN(C(=O)NCCc2ccc(Cl)cc2)CC1 | 40.9 | > 100 |  |  | Kinetic_solubility [2]: 250 µM
Cn1c(C(=O)N2CCC(C(=O)NCCc3ccncc3)CC2)cc2ccccc21 | > 50 | > 50 |  |  | 
O=C(NCCc1ccncc1)C1CCN(C(=O)c2cc3ccccc3n2Cc2ccccc2)CC1 | 1.6 |  | 11.7 | 45.6 | Activity (Fort Morgan virus): 6.8 ×10⁶ PFU/ml; viability at 24 h, 25 µM [5]: 79.4%; Kinetic_solubility [2]: 31 µM; t1/2 [6]: 77.9 min
O=C(NCCc1ccncc1)C1CCN(C(=O)c2cc3ccc(F)cc3n2Cc2ccc(Cl)cc2)CC1 | 0.6 |  | 30.8 | 43.1 | Activity (Fort Morgan virus): 1.6 ×10⁶ PFU/ml; viability at 24 h, 25 µM [5]: 69.2%
O=C(NCCc1ccncc1)C1CCN(C(=O)c2cc3cc(F)ccc3n2Cc2ccc(Cl)cc2)CC1 | 0.9 |  | 42.6 | 52.5 | Kinetic_solubility [2]: 31 µM
O=C(NCCc1ccncc1)C1CCN(C(=O)c2cc3ccncc3n2Cc2ccc(Cl)cc2)CC1 | 4.4 |  | 1.2 | 77.1 | Activity (Fort Morgan virus): 69.4 ×10⁶ PFU/ml; viability at 24 h, 25 µM [5]: 66.1%; Kinetic_solubility [2]: 125 µM; t1/2 [6]: 9.1 min
O=C(NCCc1ccncc1)C1CCN(C(=O)c2cc(F)cn2Cc2ccc(Cl)cc2)CC1 | 0.9 |  |  | 8 | Kinetic_solubility [2]: 125 µM
CC(C)c1ccc(CCNC(=O)C2CCN(C(=O)c3cc4ccccc4n3Cc3ccc(Cl)cc3)CC2)cc1 | 10.8 |  |  | 27.2 | 
O=C(c1cc2ccccc2n1Cc1ccc(Cl)cc1)N1CCC(C(=O)N2CCC[C@H]2CO)CC1 | 30.6 |  |  | 98.9 | 
CN(C)C(=O)C1CCN(C(=O)c2cc3ccccc3n2Cc2ccc(Cl)cc2)CC1 | 10.5 | > 100 | 23.2 |  | Kinetic_solubility [2]: 62 µM
O=C(c1cc2ccccc2n1Cc1ccc(Cl)cc1)N1CCC(C(=O)N2CCCC2)CC1 | 22.2 |  |  | 65.6 | 
O=C(c1cc2ccccc2n1Cc1ccc(Cl)cc1)N1CCC(C(=O)N2CCOCC2)CC1 | 12.8 | > 100 |  |  | 
CN(Cc1ccccc1)C(=O)C1CCN(C(=O)c2cc3ccccc3n2Cc2ccc(Cl)cc2)CC1 | 16.9 |  |  | 87 | 
CN(Cc1ccccc1)C(=O)C1CCN(C(=O)c2cc3ccccc3n2Cc2ccc([N+](=O)[O-])cc2)CC1 | 61.3 | > 100 |  |  | 
CN(Cc1ccccc1)C(=O)C1CCN(C(=O)c2cc3ccccc3n2Cc2ccc(C#N)cc2)CC1 | 95.9 | > 100 |  |  | 
COc1ccc(Cn2c(C(=O)N3CCC(C(=O)N(C)Cc4ccccc4)CC3)cc3ccccc32)cc1 | 16.5 |  |  | 99.2 | 
CC(=O)n1c(C(=O)N2CCC(C(=O)N(C)Cc3ccccc3)CC2)cc2ccccc21 | > 50 | > 50 |  |  | 
COCCn1c(C(=O)N2CCC(C(=O)N(C)Cc3ccccc3)CC2)cc2ccccc21 | > 50 | > 50 |  |  | 
CC(C)Cn1c(C(=O)N2CCC(C(=O)N(C)Cc3ccccc3)CC2)cc2ccccc21 | 27.9 |  |  | 58.2 | 
CN(Cc1ccccc1)C(=O)C1CCN(C(=O)c2cc3ccccc3n2Cc2ccccc2)CC1 | 17 |  |  | 64.8 | 
CN(Cc1ccccc1)C(=O)C1CCN(C(=O)c2cc3ccccc3n2Cc2ccncc2)CC1 | 24.2 |  |  | 80.3 | 

SMILES | IC50 [1] [µM] | CC50 ([3]; BE(2)-C cells) [µM] | inhibition at 4 h, 30 µM [4] [%] | CC50 ([3]; be(2)-c) [µM] | also measured
CN(Cc1ccccc1)C(=O)C1CCN(C(=O)c2cc3ccccc3n2Cc2ccc(C(F)(F)F)cc2)CC1 | 35.1 |  |  | 90.3 | 
O=C(NCCc1ccncc1)C1CCN(C(=O)c2nccn2Cc2ccc(Cl)cc2)CC1 | > 50 | > 50 | 0.13 |  | solubility kinetic ([2]; read-out: Kinetic_solubility): > 500 µM
O=C(NCCc1ccncc1)C1CCN(C(=O)c2nc3ccccc3n2Cc2ccc(Cl)cc2)CC1 | 4.1 |  | 6.9 | 74.6 | Activity (Fort Morgan virus): 16.4 ×10⁶ PFU/ml; viability at 24 h, 25 µM [5]: 69.7%; Kinetic_solubility [2]: 63 µM; t1/2 [6]: 43 min
O=C(NCc1ccccc1)C1CCN(C(=O)c2cc3ccccc3n2Cc2ccc(Cl)cc2)CC1 | 15.6 |  |  |  | 
C[C@@H](NC(=O)C1CCN(C(=O)c2cc3ccccc3n2Cc2ccc(Cl)cc2)CC1)c1ccncc1 | 0.6 |  | 35.9 | 92.3 | Activity (Fort Morgan virus): 6.4 ×10⁶ PFU/ml; viability at 24 h, 25 µM [5]: 65.5%; t1/2 [6]: 23.4 min
CN1CCN(C(=O)C2CCN(C(=O)c3cc4ccccc4n3Cc3ccc(Cl)cc3)CC2)CC1 | 31.4 |  |  | 75.6 | 
CN1CCC(CNC(=O)C2CCN(C(=O)c3cc4ccccc4n3Cc3ccc(Cl)cc3)CC2)CC1 | > 50 | > 50 |  |  | 
Cn1ccc(CNC(=O)C2CCN(C(=O)c3cc4ccccc4n3Cc3ccc(Cl)cc3)CC2)n1 | 76.9 | > 100 |  |  | 
Cn1cnc(CNC(=O)C2CCN(C(=O)c3cc4ccccc4n3Cc3ccc(Cl)cc3)CC2)c1 | > 50 | > 50 |  |  | 
O=C(NCCc1cccnc1)C1CCN(C(=O)c2cc3ccccc3n2Cc2ccc(Cl)cc2)CC1 | 5.3 |  | 30.1 | 39.4 | 
O=C(NCCc1ccccn1)C1CCN(C(=O)c2cc3ccccc3n2Cc2ccc(Cl)cc2)CC1 | 22.4 |  | 21.9 | 86.2 | 
O=C(NCCCc1ccncc1)C1CCN(C(=O)c2cc3ccccc3n2Cc2ccc(Cl)cc2)CC1 | 31.9 |  | 35.2 | 71.5 | Kinetic_solubility [2]: 16 µM
CC(CNC(=O)C1CCN(C(=O)c2cc3ccccc3n2Cc2ccc(Cl)cc2)CC1)c1ccncc1 (centres undefined) | 1.7 |  | 25.4 | 98.2 | Activity (Fort Morgan virus): 13.3 ×10⁶ PFU/ml; viability at 24 h, 25 µM [5]: 74%
CC(C)(Cc1ccncc1)NC(=O)C1CCN(C(=O)c2cc3ccccc3n2Cc2ccc(Cl)cc2)CC1 | 19.3 | 43.6 |  |  | 
CN(CCc1ccncc1)C(=O)C1CCN(C(=O)c2cc3ccccc3n2Cc2ccc(Cl)cc2)CC1 | 1.6 |  | 72 | 47.9 | 
O=C(NCC1COc2cnccc21)C1CCN(C(=O)c2cc3ccccc3n2Cc2ccc(Cl)cc2)CC1 (centres undefined) | 3.6 |  | 47 | 75.8 | 
O=C(NCCn1ccnc1)C1CCN(C(=O)c2cc3ccccc3n2Cc2ccc(Cl)cc2)CC1 | 4.9 |  | 15.1 | 99.6 | Activity (Fort Morgan virus): 15.8 ×10⁶ PFU/ml; viability at 24 h, 25 µM [5]: 70.3%; Kinetic_solubility [2]: 31 µM; t1/2 [6]: 14.3 min
COc1cccc(CCNC(=O)C2CCN(C(=O)c3cc4ccccc4n3Cc3ccc(Cl)cc3)CC2)c1 | 11.1 | > 100 |  |  | 
O=C(NCCc1ccc(F)cc1)C1CCN(C(=O)c2cc3ccccc3n2Cc2ccc(Cl)cc2)CC1 | 21.4 |  |  | 18.6 | 
COc1ccc(CCNC(=O)C2CCN(C(=O)c3cc4ccccc4n3Cc3ccc(Cl)cc3)CC2)cc1 | 15.5 |  |  | 11.3 | 
O=C(NCCc1ccc(Cl)cc1)C1CCN(C(=O)c2cc3ccccc3n2Cc2ccc(Cl)cc2)CC1 | 8.1 |  |  | 40.4 | 
CC(NC(=O)C1CCN(C(=O)c2cc3ccccc3n2Cc2ccc(Cl)cc2)CC1)c1ccncc1 (racemic) | 2.4 |  | 43.1 | 90.1 | Activity (Fort Morgan virus): 3.7 ×10⁶ PFU/ml; viability at 24 h, 25 µM [5]: 63.2%; Activity [7]: 0.7 ×10⁶ PFU/ml; Kinetic_solubility [2]: 31 µM
NC(=O)c1ncn([C@@H]2O[C@H](CO)[C@@H](O)[C@H]2O)n1 [RIBAVIRIN] | 16 |  |  |  | Activity (Fort Morgan virus): 53.5 ×10⁶ PFU/ml; viability at 24 h, 25 µM [5]: 32.6%; Activity [7]: 9.3 ×10⁶ PFU/ml
